The record followed here is ChEMBL document CHEMBL1821656, “Design, synthesis, and evaluation of inhibitors of Norwalk virus 3C protease” (Bioorg Med Chem Lett, 2011).

In series [1] the test system is Norwalk virus. As to the kind of experiment: Inhibition of recombinant Norwalk virus 3C protease using Edans-EPDFHLQGPEDLAK-Dabcyl as substrate at [compound]/[substrate] ratio of 25 preincubated for 30 mins measured for 30 mins by spectrofluorometry. More on the design: concentration or dose not given beside the values.
Series [2] in a line: (§1) Inhibition of recombinant Norwalk virus 3C protease using Edans-EPDFHLQGPEDLAK-Dabcyl as substrate preincubated for 30 mins measured for 30 mins by spectrofluorometry. In outline:
(§2)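 Enzyme (final 2.5 μM) was held at 30 °C in pH 8.0 sodium phosphate (50 mM) containing 120 mM NaCl and 6 mM DTT. The fluorescence increase was monitored 30 min at 360/460 nm excitation/emission.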

Series [3] relates to Norwalk virus. Described as §1. In outline: as §2
A short description of series [4]: Cytotoxicity against human HG23 cells after 48 hrs. The conditions noted are these: read-out: TD50. It counts as cell-based. The method, boiled down: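 HG23 cells carrying the Norwalk replicon were used 1 day after plating at 80-90% confluence. They were exposed for 48 hr to compound at 0 (DMSO mock) to 320 μM. Viability was measured with a commercial cytotoxicity kit, and the median toxic dose (TD50) was calculated.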

A short description of series [5]: Cytotoxicity against mouse […] cells after 12 to 24 hrs relative to ribavirin. The conditions noted are these: read-out: TD50 (the source's name). The class given is cell-based.
Series [6] relates to Norwalk virus. As to the kind of experiment: Antiviral activity against Norwalk virus in NV replicon-harboring HG23 cells assessed as inhibition of viral replication after 24 hrs by analyzing NV genome level using qRT-PCR. It counts as functional. The conditions noted are these: HG23, 24 h, read-out: ED50 (the source's name). In outline: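 HG23 cells (stably harbouring NV replicon), 1 day old and 80–90% confluent, treated with compound at 0 (DMSO mock) to 320 μM. NV genome levels quantified by qRT-PCR after 24 h of treatment.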
On the technique in general: A replicon is a self-replicating genome or part of one, used to study replication in cells.

For orientation: inhibition means the share of the control response that was lost under treatment. As a reminder, the IC50 is the point on the concentration scale where inhibition reaches its midpoint.

Turning to `CC(C)C[C@H](NC(=O)OCc1ccccc1)C(=O)N[C@H](CO)CC1CCNC1=O` (stereo partly specified), the inhibition in the series with Norwalk virus [1] was below 25%.
For `CC[C@@H](C)[C@H](NC(=O)CNC(=O)OCc1ccccc1)C(=O)N[C@H](C=O)CC1CCNC1=O` (stereo partly specified), the IC50 in series [2] is 7.5 µM.
`O=C[C@H](CC1CCNC1=O)NC(=O)[C@H](Cc1ccccc1)NC(=O)N1CCOCC1` (stereo partly specified): the inhibition in the series on Norwalk virus [1] was below 25%.
For the compound `CCCC[C@H](NC(=O)CNC(=O)OCc1ccccc1)C(=O)N[C@H](C=O)CC1CCNC1=O` (stereo partly specified), the IC50 in series [2] amounted to 0.87 µM.
`CC(C)C[C@H](NC(=O)CNC(=O)OCc1ccccc1)C(=O)N[C@H](CO)CC1CCNC1=O` (stereo partly specified): in the series with Norwalk virus [1], the inhibition was below 25%.
As to `CC(C)C[C@H](NC(=O)OCc1ccccc1)C(=O)N[C@H](C=O)CC1CCNC1=O` (stereo partly specified), the IC50 in series [2] came to 1.82 µM. Moreover, the inhibition result in the series with Norwalk virus [3] was “Dose-dependent effect”. In addition, the CC50 at 48 h in series [4] was above 320 µM. Further, in series [5], the CC50 is above 320 µM.
With `CCCC[C@H](NC(=O)CNC(=O)OCc1ccccc1)C(=O)N[C@H](CO)CC1CCNC1=O` (stereo partly specified), the inhibition in the series with Norwalk virus [1] was below 25%.
Regarding `CC(C)C[C@H](NC(=O)CNC(=O)OCc1ccccc1)C(=O)N[C@H](C=O)CC1CCNC1=O` (stereo partly specified), in series [2], the IC50 is 1.45 µM. Besides, in the series with Norwalk virus [6], the EC50 worked out at 7.8 µM. For the same compound, the CC50 at 48 h in series [4] was above 320 µM. For the same compound, in series [5], the CC50 was above 320 µM.
Turning to `CC(C)C[C@H](NC(=O)OCc1ccccc1)C(=O)N[C@@H](CC1CCNC1=O)C(=O)C(=O)NC(C)C` (stereo partly specified), the inhibition in the series with Norwalk virus [1] was below 25%.
`CC(C)C[C@H](NC(=O)N1CCOCC1)C(=O)N[C@H](C=O)CC1CCNC1=O` (stereo partly specified): the IC50 in series [2] amounted to 7.2 µM.
